Converted amounts (≈) assume the structure as drawn. The source made the active and inactive calls. The rule behind the calls is not given here.
Columns and labels:
[1] = tested on: Mycobacterium tuberculosis; test: fT>MIC for >= 1 log reduction in CFU count in Mycobacterium tuberculosis H37Rv in using simulated dose of at 100 mg assessed as time during compound concentration exceeds MIC of 0.03125 ug/ml assuming 10% unbound compound concentration by one compartment human pharmacokinetic model; type: functional
Summary of the method: (§1)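 A one-compartment PK model was fitted to human data to get median parameters. It simulated steady-state total and free concentrations for 100, 200 or 400 mg once daily, assuming 5, 7, 10 or 15% unbound drug. Free T>MIC was computed against MICs of 0.03125–0.25 µg/ml and compared with the mouse-derived T>MIC target for 1-log10 kill.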

[2] = tested on: Mycobacterium tuberculosis; test: Antimicrobial activity against Mycobacterium tuberculosis H37Rv infected in BALB/c mouse assessed as bacteriostatic effect at 12.5 mg/kg, po administered as single dose; type: functional, organism-based; design: dose 12.5 mg/kg
[3] = tested on: Mycobacterium tuberculosis; test: fT>MIC for >= 1 log reduction in CFU count in Mycobacterium tuberculosis H37Rv in using simulated dose of at 400 mg assessed as time during compound concentration exceeds MIC of 0.25000 ug/ml assuming 10% unbound compound concentration by one compartment human pharmacokinetic model; type: functional
Summary of the method: (§2)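 Human steady-state simulation: one-compartment PK model fitted to patient data, chosen by AIC. Median PK parameters used to simulate total and free concentrations, assuming 5, 7, 10 or 15% unbound, for 100, 200 and 400 mg once daily. Free levels compared with MICs of 0.03125 to 0.25 µg/ml to give %T>MIC; T>MIC is the cumulative percentage of the dosing interval above MIC.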

[4] = tested on: Mycobacterium tuberculosis; test: fT>MIC for >= 1 log reduction in CFU count in Mycobacterium tuberculosis H37Rv in using simulated dose of at 200 mg assessed as time during compound concentration exceeds MIC of 0.06250 ug/ml assuming 15% unbound compound concentration by one compartment human pharmacokinetic model; type: functional; summary of the method: as §1
[5] = tested on: Mycobacterium tuberculosis; test: fT>MIC for >= 1 log reduction in CFU count in Mycobacterium tuberculosis H37Rv in using simulated dose of at 200 mg assessed as time during compound concentration exceeds MIC of 0.25000 ug/ml assuming 7% unbound compound concentration by one compartment human pharmacokinetic model; type: functional; summary of the method: as §1
[6] = tested on: Mycobacterium tuberculosis; test: fT>MIC for >= 1 log reduction in CFU count in Mycobacterium tuberculosis H37Rv in using simulated dose of at 100 mg assessed as time during compound concentration exceeds MIC of 0.25000 ug/ml assuming 5% unbound compound concentration by one compartment human pharmacokinetic model; type: functional; summary of the method: as §1
[7] = Tmax in BALB/c mouse up to 1456 mg/kg, po administered as single dose; type: ADME, organism-based; design: route oral; details: in vivo
Summary of the method: (§3)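 Uninfected 6-week female BALB/c mice received single oral gavage doses of 3–1,458 mg/kg as a cyclodextrin-micelle suspension. Three mice per time point were bled by cardiac puncture under isoflurane at 0.5–120 h. Serum levels were measured by validated HPLC-UV (standards 0.20–50 µg/ml).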

[8] = tested on: Mycobacterium tuberculosis; test: fT>MIC for >= 1 log reduction in CFU count in Mycobacterium tuberculosis H37Rv in using simulated dose of at 100 mg assessed as time during compound concentration exceeds MIC of 0.03125 ug/ml assuming 5% unbound compound concentration by one compartment human pharmacokinetic model; type: functional; summary of the method: as §1
[9] = tested on: Mycobacterium tuberculosis; test: fT>MIC for >= 1 log reduction in CFU count in Mycobacterium tuberculosis H37Rv in using simulated dose of at 200 mg assessed as time during compound concentration exceeds MIC of 0.03125 ug/ml assuming 15% unbound compound concentration by one compartment human pharmacokinetic model; type: functional; summary of the method: as §1
Mus musculus = test: Toxicity in BALB/c mouse assessed as adverse effect up to 1456 mg/kg, po administered as single dose; type: organism-based; design: route oral; details: in vivo; summary of the method: as §3
[10] = tested on: Mycobacterium tuberculosis; test: fT>MIC for >= 1 log reduction in CFU count in Mycobacterium tuberculosis H37Rv in using simulated dose of at 400 mg assessed as time during compound concentration exceeds MIC of 0.25000 ug/ml assuming 7% unbound compound concentration by one compartment human pharmacokinetic model; type: functional; summary of the method: as §2
[11] = tested on: Mycobacterium tuberculosis; test: fT>MIC for >= 1 log reduction in CFU count in Mycobacterium tuberculosis H37Rv in using simulated dose of at 100 mg assessed as time during compound concentration exceeds MIC of 0.25000 ug/ml assuming 15% unbound compound concentration by one compartment human pharmacokinetic model; type: functional; summary of the method: as §1
[12] = tested on: Mycobacterium tuberculosis; test: Antitubercular activity against Mycobacterium tuberculosis H37Rv assessed as reduction in CFU count by agar proportion method; type: functional
Summary of the method: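 Agar proportion method on 7H11 agar with 10% OADC containing 2-fold drug dilutions (0.007–2.0 µg/ml). Plates inoculated with serial 100-fold dilutions of log-phase H37Rv broth culture (~10^8 CFU/ml). Drug-free and isoniazid plates as controls. CFU counted after 21 days at 37°C, 5% CO2. MIC is the lowest concentration giving <1% of drug-free CFU.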

[13] = tested on: Mycobacterium tuberculosis; test: fT>MIC for >= 1 log reduction in CFU count in Mycobacterium tuberculosis H37Rv in using simulated dose of at 200 mg assessed as time during compound concentration exceeds MIC of 0.06250 ug/ml assuming 10% unbound compound concentration by one compartment human pharmacokinetic model; type: functional; summary of the method: as §1
[14] = tested on: Mycobacterium tuberculosis; test: fT>MIC for >= 1 log reduction in CFU count in Mycobacterium tuberculosis H37Rv in using simulated dose of at 200 mg assessed as time during compound concentration exceeds MIC of 0.12500 ug/ml assuming 15% unbound compound concentration by one compartment human pharmacokinetic model; type: functional; summary of the method: as §1
[15] = tested on: Mycobacterium tuberculosis; test: fT>MIC for >= 1 log reduction in CFU count in Mycobacterium tuberculosis H37Rv in using simulated dose of at 100 mg assessed as time during compound concentration exceeds MIC of 0.06250 ug/ml assuming 5% unbound compound concentration by one compartment human pharmacokinetic model; type: functional; summary of the method: as §1
[16] = tested on: Mycobacterium tuberculosis; test: fT>MIC for >= 1 log reduction in CFU count in Mycobacterium tuberculosis H37Rv in using simulated dose of at 100 mg assessed as time during compound concentration exceeds MIC of 0.03125 ug/ml assuming 7% unbound compound concentration by one compartment human pharmacokinetic model; type: functional; summary of the method: as §1

SMILES: O=[N+]([O-])c1cn2c(n1)OC[C@@H](OCc1ccc(OC(F)(F)F)cc1)C2 [PRETOMANID]
- fT>MIC [1]: 100%
- Activity [2]: Active
- fT>MIC [3]: 46%
- fT>MIC [4]: 100%
- fT>MIC [5]: 0%
- fT>MIC [6]: 0%
- Tmax [7]: 4 h
- fT>MIC [8]: 46%
- fT>MIC [9]: 100%
- Activity (Mus musculus): Non-toxic
- fT>MIC [10]: 4%
- fT>MIC [11]: 0%
- MIC [12]: 0.06 µg/mL (≈ 0.167 µM)
- fT>MIC [13]: 100%
- fT>MIC [14]: 67%
- fT>MIC [15]: 0%
- fT>MIC [16]: 67%

Reference: ChEMBL document CHEMBL1687823, “PA-824 exhibits time-dependent activity in a murine model of tuberculosis” (Antimicrob Agents Chemother, 2011)
